According to ChEMBL document CHEMBL1121478, “Potential prophylactic antitumor activity of retinylidene 1,3-diketones” (1980):
Active and inactive are the calls of the source. The rule behind the calls is not given here.

Experiments:
Cricetinae gen. sp. [1] = test: Compound is evaluated for its intrinsic ability to control epithelial cell differentiation by retinoids in hamster tracheal organ culture; assay type: functional, Trachea
Procedure, shortened: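 Hamster trachea organ cultures (procedure from earlier reports). Retinoids tested at 10^-8, 10^-9 and 10^-10 M. Potency given as ED50.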

Cricetinae gen. sp. [2] = test: Compound is evaluated for its intrinsic ability to control epithelial cell differentiation by retinoids in hamster tracheal organ culture at 10e-9 M; IA = inactive(3/4) 3 were inactive out of 4; assay type: functional, organism-based; settings: Trachea
Cricetinae gen. sp. [3] = test: Compound is evaluated for its intrinsic ability to control epithelial cell differentiation by retinoids in hamster tracheal organ culture at 10e-8 M; IA = inactive(9/12) 9 were inactive out of 12; assay type: functional, organism-based; settings: Trachea
Cricetinae gen. sp. [4] = test: Compound is evaluated for its intrinsic ability to control epithelial cell differentiation by retinoids in hamster tracheal organ culture at 10e -9M; IA = inactive(7 cultures were inactive out of 7); assay type: functional, organism-based; settings: Trachea
Cricetinae gen. sp. [5] = test: Compound is evaluated for its intrinsic ability to control epithelial cell differentiation by retinoids in hamster tracheal organ culture at 10e-8 M; act = active(4 cultures were active out of 5); assay type: functional, organism-based; settings: Trachea
Cricetinae gen. sp. [6] = test: Compound is evaluated for its intrinsic ability to control epithelial cell differentiation by retinoids in hamster tracheal organ culture at 10e -8M; IA = inactive( 6 cultures were inactive out of 7); assay type: functional, organism-based; settings: Trachea
Cricetinae gen. sp. [7] = test: Compound is evaluated for its intrinsic ability to control epithelial cell differentiation by retinoids in hamster tracheal organ culture at 10e-9 M; IA = inactive(14/16) 14 were inactive out of 16; assay type: functional, organism-based; settings: Trachea
Cricetinae gen. sp. [8] = test: Compound is evaluated for its intrinsic ability to control epithelial cell differentiation by retinoids in hamster tracheal organ culture at 10e -8M; IA = inactive(16/17) 16 cultures were inactive out of 17; assay type: functional, organism-based; settings: Trachea
Cricetinae gen. sp. [9] = test: Compound is evaluated for its intrinsic ability to control epithelial cell differentiation by retinoids in hamster tracheal organ culture at 10e-9 M; IA = inactive(12/16) 12 were inactive out of 16; assay type: functional, organism-based; settings: Trachea
Cricetinae gen. sp. [10] = test: Compound is evaluated for its intrinsic ability to control epithelial cell differentiation by retinoids in hamster tracheal organ culture at 10e -9M; IA =inactive(8/15) 8 were inactive out of 15; assay type: functional, organism-based; settings: Trachea
Cricetinae gen. sp. [11] = test: Compound is evaluated for its intrinsic ability to control epithelial cell differentiation by retinoids in hamster tracheal organ culture at 10e -10M; IA = inactive(9/12) 9 were inactive out of 12; assay type: functional, organism-based; settings: Trachea

## CC1=C(/C=C/C(C)=C/C=C/C(C)=C/C=C2C(=O)CC(C)(C)CC2=O)C(C)(C)CCC1
Cricetinae gen. sp. [1]
  TOC ED50: 0.24 nM

## CC1=C(/C=C/C(C)=C/C=C/C(C)=C/C=C2C(=O)CC(c3ccccc3)CC2=O)C(C)(C)CCC1 (configuration not stated)
Cricetinae gen. sp. [1]
  TOC ED50: 0.1 nM

## CC1=C(/C=C/C(C)=C/C=C/C(C)=C/C=C2C(=O)CC(C)CC2=O)C(C)(C)CCC1 (configuration not stated)
Cricetinae gen. sp. [1]
  TOC ED50: 0.8 nM

## CC1=C(/C=C/C(C)=C/C=C/C(C)=C/C=C2C(=O)C=CC2=O)C(C)(C)CCC1
Cricetinae gen. sp. [2]
  TOC ED50: inactive

## CC1=C(/C=C/C(C)=C/C=C/C(C)=C/C=C2C(=O)CCCCC2=O)C(C)(C)CCC1
Cricetinae gen. sp. [1]
  TOC ED50: 0.38 nM

## CC1=C(/C=C/C(C)=C/C=C/C(C)=C/C=C2C(=O)CCCCCC2=O)C(C)(C)CCC1
Cricetinae gen. sp. [1]
  TOC ED50: 0.22 nM

## CC1=C(/C=C/C(C)=C/C=C/C(C)=C/C=C2C(=O)c3ccccc3C2=O)C(C)(C)CCC1
Cricetinae gen. sp. [3]
  TOC ED50: inactive

## COc1ccc(C2CC(=O)C(=C/C=C(C)/C=C/C=C(C)/C=C/C3=C(C)CCCC3(C)C)C(=O)C2)cc1 (configuration not stated)
Cricetinae gen. sp. [1]
  TOC ED50: 0.18 nM

## CC(=O)C(=C/C=C(C)/C=C/C=C(C)/C=C/C1=C(C)CCCC1(C)C)C(C)=O
Cricetinae gen. sp. [1]
  TOC ED50: 1.8 nM

## CCC(=O)C(=C/C=C(C)/C=C/C=C(C)/C=C/C1=C(C)CCCC1(C)C)C(=O)CC
Cricetinae gen. sp. [4]
  TOC ED50: inactive
Cricetinae gen. sp. [5]
  TOC ED50: Active

## CC1=C(/C=C/C(C)=C/C=C/C(C)=C/C=C2C(=O)CC(c3ccc(C(F)(F)F)cc3)CC2=O)C(C)(C)CCC1 (configuration not stated)
Cricetinae gen. sp. [1]
  TOC ED50: 0.1 nM

## CCCC(=O)C(=C/C=C(C)/C=C/C=C(C)/C=C/C1=C(C)CCCC1(C)C)C(=O)CCC
Cricetinae gen. sp. [6]
  TOC ED50: inactive

## 2-[3,7-Dimethyl-9-(2,6,6-trimethyl-cyclohex-1-enyl)-nona-2,4,6,8-tetraenylidene]-[3]ferrocenophane-1,3-dione
Cricetinae gen. sp. [7]
  TOC ED50: inactive

## CC1=C(/C=C/C(C)=C/C=C/C(C)=C/C=C2C(=O)CCCCCCC2=O)C(C)(C)CCC1
Cricetinae gen. sp. [1]
  TOC ED50: 0.24 nM

## CC1=C(/C=C/C(C)=C/C=C/C(C)=C/C=C2C(=O)CC(C(C)C)CC2=O)C(C)(C)CCC1 (configuration not stated)
Cricetinae gen. sp. [1]
  TOC ED50: 0.21 nM

## CC1=C(/C=C/C(C)=C/C=C/C(C)=C/C=C2C(=O)CCC2=O)C(C)(C)CCC1
Cricetinae gen. sp. [8]
  TOC ED50: inactive

## CCC1CC(=O)C(=C/C=C(C)/C=C/C=C(C)/C=C/C2=C(C)CCCC2(C)C)C(=O)C1 (configuration not stated)
Cricetinae gen. sp. [1]
  TOC ED50: 0.36 nM

## CC1=C(/C=C/C(C)=C/C=C/C(C)=C/C=C2C(=O)CCCC2=O)C(C)(C)CCC1
Cricetinae gen. sp. [1]
  TOC ED50: 0.11 nM

## CC1=C(/C=C/C(C)=C/C=C/C(C)=C/C=C2C(=O)CCCCCCCCCCCC2=O)C(C)(C)CCC1
Cricetinae gen. sp. [9]
  TOC ED50: inactive

## CC1=C(/C=C/C(C)=C/C=C/C(C)=C/C=C2C(=O)C(C(C)(C)C)CC(C(C)(C)C)C2=O)C(C)(C)CCC1 (configuration not stated)
Cricetinae gen. sp. [10]
  TOC ED50: inactive
Cricetinae gen. sp. [11]
  TOC ED50: inactive
